Assay outcomes as filed in PubChem BioAssay.
A3A deaminase – inhibitors of human APOBEC3A DNA deaminase. P31941. recombinant A3A, FAM/TAMRA ssDNA deamination fluorescence. inhibition, % at 20 µM. actives 0.41% (n = 330,000);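 active means at least 40% inhibition at 20 µM here, with at most 30% in a related deaminase screen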;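 further: plate controls were A3A with DMSO for no effect and wells lacking A3A enzyme for full effect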
Target sequence (P31941 whole entry, looked up): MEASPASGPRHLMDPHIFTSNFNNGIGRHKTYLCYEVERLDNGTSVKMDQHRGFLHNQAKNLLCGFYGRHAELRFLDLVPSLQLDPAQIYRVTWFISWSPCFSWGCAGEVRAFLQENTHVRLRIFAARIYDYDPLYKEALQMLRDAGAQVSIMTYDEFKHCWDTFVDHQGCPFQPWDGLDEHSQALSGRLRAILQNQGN
pCIP destab – compounds decreasing mouse p/CIP protein stability. F442A p/CIP-EGFP cells, EGFP fluorescence, 16 h. decrease of EGFP signal, % at 10 µM. actives 0.01% (n = 290,000). AID 1984;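 active means EGFP signal decrease of at least 30% at 10 µM or well 3 SD below plate mean, unless failing retest; inactive means the rest, including hits failing retest or dose response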
Tb MetRS inh – Trypanosoma brucei MetRS inhibition | purified T. brucei MetRS, ATP depletion, Kinase-Glo luminescence | inhibition, % at 11.9 µM | actives 0.4% (n = 360,000) | AID 624268;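 active means inhibition above a per-plate cutoff of the control wells' mean inhibition plus 3 SD, cut at about 5.5% in these data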;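 further: 0% = DMSO wells median and 100% = median of wells with control inhibitor compound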
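Material – parasite MetRS enzyme · Medium – HEPES-MgCl2-KCl buffer plus DTT, spermine, BSA, pyrophosphatase · Reagent – ATP, methionine and E. coli bulk tRNA substrates · Times – 15 min enzyme-compound preincubation, 2 h reaction, 10 min detection, 25 °C · Measured by – luminescence of leftover ATP · Evaluation – percent inhibition relative to median high and low control wells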
PHOSPHO1 block – PHOSPHO1 (human) inhibition; recombinant PHOSPHO1, absorbance phosphatase assay; AID 1565; inhibition, % at 13.3 µM; actives 1.1% (n = 290,000); in the data active means inhibition above about 60%
Target sequence (Q8TCT1 whole entry, looked up): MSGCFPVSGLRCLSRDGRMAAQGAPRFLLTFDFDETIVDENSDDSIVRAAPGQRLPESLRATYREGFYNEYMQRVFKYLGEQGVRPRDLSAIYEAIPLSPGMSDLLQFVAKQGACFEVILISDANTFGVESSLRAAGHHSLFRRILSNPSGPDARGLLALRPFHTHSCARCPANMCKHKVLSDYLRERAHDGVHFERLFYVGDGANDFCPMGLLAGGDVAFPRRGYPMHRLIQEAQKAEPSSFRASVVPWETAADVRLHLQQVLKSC
A3G deaminase – blocks human APOBEC3G single-stranded DNA deamination; Q9HC16; recombinant A3G, ssDNA deamination FAM/TAMRA fluorescence; inhibition, % at 20 µM; actives 0.28% (n = 330,000);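 active means inhibition of at least 40% at 20 µM, with no more than 30% in the related APOBEC3A deaminase screen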;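 further: plate controls were DMSO wells with A3G for no effect and wells lacking A3G enzyme for full effect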
Tb MetRS conf – Trypanosoma brucei MetRS inhibition confirmed | inhibition, % at 11.9 µM | actives 93% (n = 1,400) | T. brucei MetRS enzyme, luminescence (ATP depletion) | shares compounds with Tb MetRS inh; in the data active means inhibition above about 7%
Jurkat cytotox – counter-screen for T. brucei MetRS inhibitors: Jurkat cell cytotoxicity; shares compounds with Tb MetRS inh; Jurkat cells viability, ATP luminescence; inhibition, % at 8.3 µM; actives 12% (n = 1,400); AID 624413; in the data active means inhibition above about 15%;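 further: 0% = vehicle and 100% = reference inhibitor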
TbMetRS FP orth – inhibits T. brucei methionyl tRNA synthetase in orthogonal FP test. inhibition, % at 11.9 µM. AID 651607. shares compounds with Tb MetRS inh. purified T. brucei MetRS, fluorescence polarization. actives 44% (n = 1,400); in the data active means inhibition above about 17%;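 further: 0% = vehicle wells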
The depositor's hits bear a star. Sampled rows, rich in hits. Any-hit rate of the full collection: about 1.8%.

Screening Cc1cc(SCC(=O)N/N=C/c2ccc(O)cc2O)c(C)cc1Br returned A3A deaminase 2, pCIP destab 6, Tb MetRS inh 52*, PHOSPHO1 block 0, A3G deaminase 0, Tb MetRS conf 92*, Jurkat cytotox 41* and TbMetRS FP orth 75*.
`CC(=O)Nc1c2c(nn1-c1ccc(C)cc1)CS(=O)(=O)C2` gave A3A deaminase 2, pCIP destab -12, Tb MetRS inh -1, PHOSPHO1 block 34 and A3G deaminase -4.
Cc1nnc(NC(=O)CCSc2ccccc2)s1 was read as A3A deaminase 0, pCIP destab 3, Tb MetRS inh 0, PHOSPHO1 block 7 and A3G deaminase -1.
For Cc1cc(C)n(-c2ccc(NC(=O)C3CCCCN3Cc3cccc4c3OCO4)cc2)n1 (stereo not given) the results were A3A deaminase -4, pCIP destab -4, Tb MetRS inh 1 and A3G deaminase -8.
`CNC(=O)CC1C(=O)N(c2ccc(OC)cc2)C(=S)N1NC(=O)c1cccc(F)c1` (stereo not given) gave A3A deaminase 2, pCIP destab -7, Tb MetRS inh -1, PHOSPHO1 block -2 and A3G deaminase 3.
Clc1ccc(CN2CCC(c3nc4ccc(Cl)cc4[nH]3)CC2)cc1 was read as A3A deaminase 0, pCIP destab -9, Tb MetRS inh 8.4*, PHOSPHO1 block 22, A3G deaminase 5, Tb MetRS conf 17*, Jurkat cytotox 21* and TbMetRS FP orth 0.
For COc1ccc(NC(=O)CC2C(=O)N(c3ccc(OC)cc3)C(=O)N2CCc2cccs2)cc1 (stereo not given) the results were A3A deaminase -4, pCIP destab -13, Tb MetRS inh 11*, PHOSPHO1 block 16, A3G deaminase -8, Tb MetRS conf 20*, Jurkat cytotox 0 and TbMetRS FP orth 15.
S=C1NC2=C(CCC/C2=C\c2ccccc2)C(c2ccccc2)N1 (stereo not given) was read as A3A deaminase -5, pCIP destab -7, Tb MetRS inh 0, PHOSPHO1 block 30 and A3G deaminase -11.
CCNC(=S)NNC(=O)c1ccc(S(=O)(=O)NCc2ccco2)cc1 was read as A3A deaminase -5, Tb MetRS inh 6.2*, A3G deaminase -8, Tb MetRS conf 25*, Jurkat cytotox 6 and TbMetRS FP orth 12.
`CCc1ccc(-c2cc(C(F)(F)F)n3nc(C(=O)Nc4cnn(Cc5ccc(C)cc5)c4)cc3n2)s1` gave A3A deaminase -3, pCIP destab -6, Tb MetRS inh -1, PHOSPHO1 block -19 and A3G deaminase -3.
`COc1cccc(CNc2ccc([N+](=O)[O-])cc2Cl)c1O` gave A3A deaminase 2, pCIP destab -6, Tb MetRS inh 17*, PHOSPHO1 block -2, A3G deaminase 9, Tb MetRS conf 18*, Jurkat cytotox 7 and TbMetRS FP orth 13.
`Cc1noc(C)c1S(=O)(=O)N(C)C[C@H]1Oc2c(NC(=O)Nc3ccccc3)cccc2C(=O)N([C@H](C)CO)C[C@@H]1C` gave A3A deaminase 1, Tb MetRS inh 17*, A3G deaminase -2, Tb MetRS conf 57*, Jurkat cytotox 3 and TbMetRS FP orth 25*.
`CCC(=NN=C(CC)c1ccccc1O)c1ccccc1O` gave Tb MetRS inh 0.
CC(C)N1CC2=C(C1=O)C(c1ccc(O)cc1)NC(=O)N2C (stereo not given) was read as A3A deaminase -5, pCIP destab 5, Tb MetRS inh 0, PHOSPHO1 block -22 and A3G deaminase -7.
For COc1ccc(CC(=O)OCC(=O)Nc2ccc(Br)cc2)cc1 the results were A3A deaminase -2, pCIP destab 11, Tb MetRS inh 11*, PHOSPHO1 block 2, A3G deaminase -8, Tb MetRS conf 31*, Jurkat cytotox -9 and TbMetRS FP orth 25*.
Screening Cc1ccc2[nH]c3c(N4CCc5ccccc5C4)ncnc3c2c1 returned A3A deaminase 0, pCIP destab -23, Tb MetRS inh 12*, PHOSPHO1 block 20, A3G deaminase 1, Tb MetRS conf 5, Jurkat cytotox 47* and TbMetRS FP orth 9.
Cc1ccc(C(=O)OCC(=O)N(C)C2CCS(=O)(=O)C2)cc1S(=O)(=O)N1CCCCC1 (stereo not given) was read as A3A deaminase 3, Tb MetRS inh 0 and A3G deaminase 5.
Screening CCN1C(=O)C(CC(=O)Nc2ccc(OC)cc2)N(CCc2ccc(OC)cc2)C1=S (stereo not given) returned A3A deaminase 2, pCIP destab 20, Tb MetRS inh 36*, PHOSPHO1 block 36, A3G deaminase -1, Tb MetRS conf 51*, Jurkat cytotox 3 and TbMetRS FP orth 34*.
c1ccc2cc(OCc3nc4ccccc4[nH]3)ccc2c1 was read as A3A deaminase 1, pCIP destab -8, Tb MetRS inh 6.0*, PHOSPHO1 block -10, A3G deaminase -5, Tb MetRS conf 6.8*, Jurkat cytotox 4 and TbMetRS FP orth 9.
Screening CCN1CCCC1Cn1cnc2c([nH]c3ccc(Cl)cc32)c1=O (stereo not given) returned A3A deaminase -1, pCIP destab -14, Tb MetRS inh 10*, PHOSPHO1 block 14, A3G deaminase -5, Tb MetRS conf 14*, Jurkat cytotox 0 and TbMetRS FP orth 14.
Screening NNC(=O)C(=O)NCCCN1CCOCC1 returned A3A deaminase -2, pCIP destab -9, Tb MetRS inh -1, PHOSPHO1 block 24 and A3G deaminase -18.
Screening O=C(CN1C(=O)COc2ccc(Cl)cc21)Nc1nccs1 returned A3A deaminase 3, Tb MetRS inh 0 and A3G deaminase -1.
NC(=O)[C@@H]1CCCNc2c(I)cc([N+](=O)[O-])cc2C(=O)N[C@@H](CO)C(=O)N[C@@H](Cc2ccc(O)cc2)C(=O)N1 was read as A3A deaminase 4, pCIP destab 6, Tb MetRS inh 7.4*, PHOSPHO1 block -1, A3G deaminase 16, Tb MetRS conf 21*, Jurkat cytotox 8 and TbMetRS FP orth 5.
CCOc1ccc(C(=O)NCC(=O)NCCCn2nc(C)cc2C)cc1OCC was read as A3A deaminase -3, pCIP destab 11, Tb MetRS inh 0, PHOSPHO1 block 34 and A3G deaminase -7.
Screening O=C(C1CCC(CNc2nc(=S)[nH]c3ccccc23)CC1)N1CCN(c2ccc(F)cc2)CC1 (stereo not given) returned pCIP destab -2, Tb MetRS inh -1 and PHOSPHO1 block -19.
For O=C(NCCSCc1ccco1)Nc1ccc(Cl)cc1 the results were A3A deaminase -4, pCIP destab -9, Tb MetRS inh 6.4*, PHOSPHO1 block -36, A3G deaminase -8, Tb MetRS conf 16*, Jurkat cytotox 4 and TbMetRS FP orth 8.
